Reference: ChEMBL document CHEMBL4371031, “In Vitro Antiviral Activity of New Oxazoline Derivatives as Potent Poliovirus Inhibitors” (J Med Chem, 2019)

What was measured:
Type in all cases: functional, organism-based
Conditions in all cases: Enterovirus C
Poliovirus 1 = assay: Antiviral activity against Poliovirus Sabin 1 infected in human HeLa cells assessed as reduction in virus-induced cytopathic effect after 72 hrs by crystal violet staining-based assay
Procedure, shortened: (§1)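 HeLa cells grown in MEM-10% FBS, seeded at 2x10^5 cells/mL in MEM-2% FBS and preincubated 24 h at 37°C, 5% CO2. Compound and virus were cross-titrated […] compound in 0.5 log10 steps (7-point curves), with duplicate wells and three replicate tests per virus. After 72 h at 37°C, cells were crystal violet stained and read at 590 nm. EC50 came from a four-parameter fit; if all virus dilutions gave >80% monolayer destruction, the value was […].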

Poliovirus 2 = assay: Antiviral activity against Poliovirus Sabin 2 infected in human HeLa cells assessed as reduction in virus-induced cytopathic effect after 72 hrs by crystal violet staining-based assay; procedure, shortened: as §1
Poliovirus 3 = assay: Antiviral activity against Poliovirus Sabin 3 infected in human HeLa cells assessed as reduction in virus-induced cytopathic effect after 72 hrs by crystal violet staining-based assay
Procedure, shortened: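 HeLa cells grown in MEM-10% FBS, seeded at 2x10^5 cells/mL in MEM-2% FBS and held 24 h at 37°C, 5% CO2. Compound and virus were cross-titrated together on the cells starting at 10 µM compound, in 0.5 log10 steps, duplicate wells, three replicate tests per virus. Incubated 72 h at 37°C, stained with crystal violet, A590 read. EC50 from four-parameter fit.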

SMILES | EC50 (Poliovirus 1) [nM] | EC50 (Poliovirus 2) [nM] | EC50 (Poliovirus 3) [nM]
Cc1ccc(C(=O)CCCC[S+]([O-])c2ccc(C3=NCCO3)cc2)s1 (racemic) | > 10000 | > 10000 | > 10000
COc1ccc(OCc2ccc(COc3c(Cl)cccc3Cl)cc2)c(Cl)c1 | 17 | 16 | 20
Cc1ccc(C(=O)c2cccc(COc3ccc(C4=NCCO4)cc3)c2)s1 | > 10000 | > 10000 | > 10000
Cc1ccc(C(=O)CCCCOc2ccc(C3=N[C@H](C)CO3)cc2)s1 | > 100000 | 417 | 1320
Cc1ccc(C(=O)CCCCS(=O)(=O)c2ccc(C3=NCCO3)cc2)s1 | > 10000 | > 10000 | > 10000
Cc1ccc(C(=O)c2cccc(CSc3ccc(C4=NCCO4)cc3)c2)s1 | > 10000 | > 10000 | > 10000
Cc1ccc(C(=O)CCCCCc2ccc(C3=NCCO3)cc2)s1 | > 10000 | 9270 | 9070
Cc1ccc(C(=O)CCCCSc2ccc(C3=N[C@H](C)CO3)cc2)s1 | 169 | 302 | 530
CCOC(=O)c1ccc(OCCC2CCN(c3ccc(C)nn3)CC2)cc1 [PIRODAVIR] | 4.5 | 5 | 8
N#Cc1ccc(NC(=O)c2cc3n(n2)C(C(F)(F)F)CC(c2cccs2)N3)cc1 (stereo unspecified) | 10 | 26 | 218
Cc1ccc(C(=O)CCCC#Cc2ccc(C3=NCCO3)cc2)s1 | > 10000 | 9090 | 9160
C#CC[C@@H](C(=O)N[C@H](/C=C/C(=O)OCC)C[C@@H]1CCNC1=O)n1cccc(NC(=O)c2cc(C)on2)c1=O [IMOCITRELVIR] | 173 | 305 | 137
